Measured values taken from article PMC4241044 (Journal of Clinical Pharmacology, 2014).
Read-outs that look alike come from different tables or passages of the source. Marks after values point to notes of the source that are not given here. Blank lines part the entries; values can stand above or below the molecule they belong to.

Key:
[1] = assay type: in vivo, human; settings: for AUC(0-inf) / Cmax / Vd/F / Tmax / half-life: human, plasma, oral; for Tmax: median (minimum–maximum); for half-life: t½; for increase in AUC∞ / increase in Cmax: compared with normal renal function; for DNAUC∞ (dose-normalized AUC∞) / DNCmax (dose-normalized Cmax): dose-normalized to 10 mg
[2] = steady-state erythromycin; previous Phase I drug–drug interaction study; cited from earlier work
prothrombin time (PT) = test: Prothrombin time prolongation in plasma; assay type: in vivo, human
In short: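 Subjects were grouped by mean of two Cockcroft–Gault CLCR estimates: ≥80 (normal), 50–79 (mild) and 30–49 mL/min (moderate). […] PT blood was drawn at −1 h (baseline) and 0.5–48 h post-dose. […] Log-transformed geometric mean ratios with 90% CI; completers only.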

[3] = cited from earlier work
[4] = previous study, cited from earlier work
[5] = Rivaroxaban urine pharmacokinetics; assay type: in vivo, human; settings: arithmetic mean (SD); for CL renal: human, urine and plasma, oral, CLR, renal clearance
Factor Xa activity = Factor Xa activity (Homo sapiens, UniProt P00742); test: Factor Xa inhibition in plasma; assay type: in vivo
Safety and tolerability = assay type: in vivo, human
In short: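 Monitoring was continuous and covered bleeding events and other treatment-emergent adverse events, with severity and relation to study drugs. Vital signs, ECG, haematology, clinical chemistry, PT/aPTT and urinalysis were checked, plus regular physical examinations. Subjects were grouped by Cockcroft–Gault CLCR. […] Analysis included all subjects receiving ≥1 study-drug dose.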

[6] = 2.5–10 mg dose range under fasting conditions and 10–20 mg dose range under fed conditions; ref previous Phase I studies; cited from earlier work
[7] = Erythromycin trough plasma concentrations, attainment of steady state; assay type: in vivo, human; settings: erythromycin 500 mg tid, visual inspection
In short: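 Erythromycin 500 mg tid was given for 6 days in treatment periods 2 and 3. Trough plasma was sampled before the morning erythromycin dose on days 2–6 and on the morning of day 7, then stored frozen. Assay was LC/MS/MS after methanol protein precipitation, on a reverse-phase column at 40 °C. Steady state was judged visually from concentration–time plots.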

[8] = Mild RI, rivaroxaban 10 mg + erythromycin 500 mg tid
[9] = Moderate RI, rivaroxaban 10 mg + erythromycin 500 mg tid
[10] = 10 mg, geometric mean, Normal RF, rivaroxaban 10 mg
[11] = 10 mg, rivaroxaban 10 mg, mild renal impairment, arithmetic mean (SD)
[12] = rivaroxaban 5 mg + erythromycin 500 mg tid, mild renal impairment, arithmetic mean (SD)
[13] = rivaroxaban 5 mg + erythromycin 500 mg tid, moderate renal impairment, arithmetic mean (SD)
[14] = rivaroxaban 10 mg + erythromycin 500 mg tid, normal renal function, arithmetic mean (SD)
[15] = rivaroxaban 10 mg + erythromycin 500 mg tid, moderate renal impairment, arithmetic mean (SD)
[16] = rivaroxaban 5 mg + erythromycin 500 mg tid, mild renal impairment
[17] = rivaroxaban 10 mg + erythromycin 500 mg tid, moderate renal impairment
[18] = mild renal impairment, rivaroxaban 10 mg with steady-state erythromycin, rivaroxaban 10 mg alone
[19] = mild renal impairment, rivaroxaban 10 mg
[20] = moderate renal impairment, rivaroxaban 10 mg with steady-state erythromycin, rivaroxaban 10 mg alone
[21] = moderate renal impairment, rivaroxaban 10 mg
[22] = mild renal impairment vs normal renal function, rivaroxaban 10 mg
[23] = moderate renal impairment vs normal renal function, rivaroxaban 10 mg
[24] = normal renal function, rivaroxaban 10 mg + erythromycin vs rivaroxaban alone
[25] = rivaroxaban 5 mg + erythromycin 500 mg tid, moderate renal impairment
[26] = rivaroxaban 10 mg + erythromycin 500 mg tid, mild renal impairment
[27] = rivaroxaban 10 mg + erythromycin 500 mg tid, normal renal function

Sequence of Factor Xa activity (P00742 235-488 limits assumed): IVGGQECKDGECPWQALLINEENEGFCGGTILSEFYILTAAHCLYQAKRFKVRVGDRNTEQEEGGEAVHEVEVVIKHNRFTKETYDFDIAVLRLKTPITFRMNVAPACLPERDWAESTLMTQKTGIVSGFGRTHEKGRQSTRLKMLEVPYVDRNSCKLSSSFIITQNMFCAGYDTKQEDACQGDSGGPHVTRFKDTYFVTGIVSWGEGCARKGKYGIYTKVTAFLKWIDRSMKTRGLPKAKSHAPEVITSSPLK
Sequence of Factor Xa activity (P00742 41-179 partner limits assumed): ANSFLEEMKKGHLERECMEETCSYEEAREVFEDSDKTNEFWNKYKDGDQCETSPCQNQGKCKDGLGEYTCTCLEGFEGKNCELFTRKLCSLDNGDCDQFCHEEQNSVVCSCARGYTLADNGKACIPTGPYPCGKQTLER

AUC∞, geometric mean [1, 8]: 3,078.7 ng · h/mL
Cmax, geometric mean [1, 8]: 277.2 ng/mL
Cmax, geometric mean [1, 9]: 292.42 ng/mL
AUC∞, geometric mean ([1]; Moderate RI, rivaroxaban 10 mg + erythromycin 500 mg tid, n = 7): 3,475.5 ^a ng · h/mL
Cmax, geometric mean ([1]; Normal RF, rivaroxaban 10 mg): 178.17 ng/mL
AUC(0-inf) ([1]; 10 mg, geometric mean, Mild RI, rivaroxaban 10 mg): 2000 ng·h/mL
AUC(0-inf) ([1]; 10 mg, geometric mean, Moderate RI, rivaroxaban 10 mg): 2040 ng·h/mL
AUC(0-inf) [1, 10]: 1750 ng·h/mL
AUC(0-inf) [1, 11]: 2020 ng·h/mL
Cmax [1, 10]: 178 ng/mL
Vd/F [1, 11]: 77.3 L
Tmax ([1]; 10 mg, rivaroxaban 10 mg, mild renal impairment): 3 h
Tmax ([1]; 10 mg, rivaroxaban 10 mg, moderate renal impairment): 3 h
half-life [1, 11]: 594 min
AUC(0-inf) [1, 12]: 1970 ng·h/mL
AUC(0-inf) [1, 13]: 1980 ng·h/mL
AUC(0-inf) [1, 14]: 2470 ng·h/mL
Cmax [1, 15]: 323 ng/mL
Cmax [1, 14]: 256 ng/mL
Vd/F [1, 12]: 37.5 L
Vd/F ([1]; rivaroxaban 10 mg + erythromycin 500 mg tid, mild renal impairment, arithmetic mean (SD)): 46 L
Vd/F [1, 15]: 40.9 L
Vd/F [1, 14]: 44.2 L
Tmax [1, 16]: 3 h
Tmax [1, 17]: 3 h
half-life [1, 13]: 600 min
increase in AUC∞ [1, 18]: approximately 76%
increase in Cmax [1, 18]: ~56%
increase in AUC∞ [1, 19]: approximately 15%
increase in Cmax [1, 19]: ~23%
increase in AUC∞ [1, 20]: ~99%
increase in Cmax [1, 20]: ~64%
increase in AUC∞ [1, 21]: approximately 17%
increase in Cmax [1, 21]: ~36%
DNAUC∞ (dose-normalized AUC∞) [1, 12]: 3,935 (1,671) ng · h/mL
DNCmax (dose-normalized Cmax) [1, 12]: 358 (109) ng/mL
DNAUC∞ (dose-normalized AUC∞) [1, 13]: 3,961 (1,020) ng · h/mL
DNCmax (dose-normalized Cmax) [1, 13]: 329 (104) ng/mL
CL renal [5, 16]: 15.9 mL/min
CL renal [5, 25]: 9.25 mL/min
CL renal [5, 26]: 19.2 mL/min
CL renal [5, 17]: 13.3 mL/min
CL renal [5, 27]: 34.3 mL/min
Factor Xa inhibition AUC0–48h, geometric mean (Factor Xa activity; [9]): 842.3
Factor Xa inhibition Emax, geometric mean (Factor Xa activity; [9]): 53.61
Factor Xa inhibition AUC0–48h, geometric mean (Factor Xa activity; Normal RF, rivaroxaban 10 mg): 593.43
Factor Xa inhibition Emax, geometric mean (Factor Xa activity; Normal RF, rivaroxaban 10 mg): 39.38
increase in Factor Xa inhibition AUC0–48h (Factor Xa activity; [22]): approximately 16%
increase in Factor Xa inhibition Emax (Factor Xa activity; [22]): ~17%
increase in Factor Xa inhibition AUC0–48h (Factor Xa activity; [23]): approximately 3%
increase in Factor Xa inhibition Emax (Factor Xa activity; [23]): ~17%
Factor Xa inhibition AUC0–48h lower by (Factor Xa activity; [24]): approximately 8%
increase in Factor Xa inhibition Emax (Factor Xa activity; [24]): approximately 18%
Compound: O=C(NC[C@H]1CN(c2ccc(N3CCOCC3=O)cc2)C(=O)O1)c1ccc(Cl)s1 [Rivaroxaban, rivaroxaban]
increase in AUC∞ [2]: approximately 34%
increase in Cmax [2]: approximately 34%
Prothrombin time AUC0–48h, geometric mean (prothrombin time (PT); [8]): 118.7
Prothrombin time Emax, geometric mean (prothrombin time (PT); [8]): 9.85
Prothrombin time AUC0–48h, geometric mean (prothrombin time (PT); [9]): 115.1
Prothrombin time Emax, geometric mean (prothrombin time (PT); [9]): 10.02
Prothrombin time AUC0–48h, geometric mean (prothrombin time (PT); Normal RF, rivaroxaban 10 mg): 67.82
Prothrombin time Emax, geometric mean (prothrombin time (PT); Normal RF, rivaroxaban 10 mg): 8.24
increase in PT Emax (prothrombin time (PT); [22]): ~5%
change in PT AUC0–48h (prothrombin time (PT); [23]): did not seem to change significantly
change in PT Emax (prothrombin time (PT); [23]): did not seem to change significantly
increase in PT AUC0–48h (prothrombin time (PT); [24]): approximately 22%
increase in PT Emax (prothrombin time (PT); [24]): ~10%
dose metabolized via CYP2J2 [3]: 14%
dose metabolized via CYP3A4/3A5 [3]: approximately 18%
dose metabolized via CYP-independent hydrolysis [3]: 14%
drug excreted unchanged by the kidneys [3]: approximately 36%
fraction of the absorbed dose hepatically metabolized ([3]; via CYP3A4/3A5, CYP2J2 and CYP-independent mechanisms): approximately two-thirds
fraction of the absorbed dose eliminated as unchanged drug in the urine ([3]; via P-gp-mediated and ABCG2-mediated secretion): third
increase in AUC∞ ([4]; mild renal impairment vs normal renal function): approximately 44%
increase in AUC∞ ([4]; moderate renal impairment vs normal renal function): ~52%
Ae, cumulative amount excreted into the urine over 48 hours [5, 16]: 1.56 (0.692) mg
Ae, cumulative amount excreted into the urine over 48 hours [5, 25]: 1.04 (0.531) mg
Ae, cumulative amount excreted into the urine over 48 hours [5, 26]: 3.29 (0.893) mg
Ae, cumulative amount excreted into the urine over 48 hours [5, 17]: 2.74 (1.10) mg
Ae, cumulative amount excreted into the urine over 48 hours [5, 27]: 4.80 (0.851) mg
Ae, cumulative amount excreted into the urine over 48 hours ([5]; rivaroxaban 10 mg, mild renal impairment): 2.49 (0.697) ^a mg
Ae, cumulative amount excreted into the urine over 48 hours ([5]; rivaroxaban 10 mg, moderate renal impairment): 1.30 (0.654) mg
Ae, cumulative amount excreted into the urine over 48 hours ([5]; rivaroxaban 10 mg, normal renal function): 3.51 (0.773) mg
subjects reporting bleeding events (Safety and tolerability; 1 NRF, 3 moderate RI, all mild in intensity, of 29 enrolled): Four
tolerability (Safety and tolerability; single dose 5 mg or 10 mg, regardless of renal function and erythromycin co-administration): well tolerated
dose proportionality (based on AUC) [6]: dose-proportional

attainment of steady-state plasma concentrations [7]: obtained by the morning of day 5
Compound: CC[C@H]1OC(=O)[C@H](C)[C@@H](O[C@H]2C[C@@](C)(OC)[C@@H](O)[C@H](C)O2)[C@H](C)[C@@H](O[C@@H]2O[C@H](C)C[C@H](N(C)C)[C@H]2O)[C@](C)(O)C[C@@H](C)C(=O)[C@H](C)[C@@H](O)[C@]1(C)O [erythromycin]
